Key:
[1] = system: Rat; experiment: concentration in plasma after dosing; settings: 20 min; dosed: Pyridine; 10 mg/kg; oral; Female; Harlan Sprague-Dawley
[2] = system: Rat; experiment: concentration in plasma after dosing; settings: dosed: Pyridine, 25 mg/kg, oral, Male, F344
[3] = system: Rat; experiment: concentration in plasma after dosing; settings: dosed: Pyridine, 5 mg/kg, iv, Male, F344
[4] = system: Rat; experiment: concentration in plasma after dosing; settings: dosed: Pyridine, 5 mg/kg, oral, Male, F344
[5] = system: Mouse; experiment: concentration in plasma after dosing; settings: 2 h; dosed: 2-Hydroxy-4-methoxybenzophenone; 500 mg/kg; oral; Female; B6C3F1
[6] = system: Mouse; experiment: concentration in plasma after dosing; settings: 2.5 min; dosed: 2-Hydroxy-4-methoxybenzophenone; 250 mg/kg; oral; Male; B6C3F1
[7] = system: Mouse; experiment: concentration in plasma after dosing; settings: 0.25 h; dosed: 2-Hydroxy-4-methoxybenzophenone; 250 mg/kg; oral; Male; B6C3F1
[8] = system: Rat; experiment: concentration in plasma after dosing; settings: dosed: 2-Hydroxy-4-methoxybenzophenone, 250 mg/kg, oral, Male, F344
[9] = system: human; experiment: amount in urine after dosing (umol)
How it was run: (§1)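 Concentration-versus-time or amount-versus-time points were compiled from published in vivo toxicokinetic studies and from two structured collections. The studies were found by PubMed searching, classifier screening and manual review. Points were mostly digitised from plot screenshots with WebPlotDigitizer, otherwise copied from tables, and kept in the reported units. Dose, route, subject details and medium were curated by hand from each paper, and sampling and analytical methods follow each source and were often unreported.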

[10] = system: Rat; experiment: concentration in plasma after dosing; settings: 6 h; dosed: alpha-Thujone; 25 mg/kg; oral; Male; Harlan Sprague Dawley
[11] = system: Rat; experiment: concentration in brain after dosing; settings: 10 min; dosed: alpha-Thujone; 25 mg/kg; oral; Male; Harlan Sprague Dawley
[12] = system: Rat; experiment: concentration in brain after dosing; settings: 6 h; dosed: Perfluorohexane-1-sulphonic acid – potassium salt; 16 mg/kg; oral; Female; F344
[13] = system: Rat; experiment: concentration in liver after dosing; settings: 3 h; dosed: Perfluorohexane-1-sulphonic acid – potassium salt; 16 mg/kg; oral; Female; F344
[14] = system: human; settings: dosed: trichloroethylene, 100 ppm, inhalation, duration: 4 hr, person
How it was run: as §1

[15] = system: Rat; experiment: concentration in plasma after dosing; settings: 1 h; dosed: Methyleugenol; 37 mg/kg; oral; Male; F344/N
[16] = system: Rat; experiment: concentration in plasma after dosing; settings: dosed: Methyleugenol, 37 mg/kg, iv, Male, F344
[17] = system: Rat; experiment: concentration in plasma after dosing; settings: 0.5 h; dosed: Primidone; 130 mg/kg; oral; Female; F344

c1ccncc1 [Pyridine]
Settings | concentration in plasma [ng/mL]
[1] | 2070

Settings | concentration in plasma [ng/mL]
[2], 0.5 h | 15300
[2], 6 h | 15100
[3], 0.05 h | 4920
[3], 4 h | 1440
[4], 4 h | 2550
[4], 5 min | 794

O=C(c1ccccc1)c1ccc(O)cc1O [2,4-Dihydroxybenzophenone]
Settings | concentration in plasma [ng/mL]
[5] | 104
[6] | 149
[7] | 1490

[8]
Settings | concentration in plasma [ng/mL]
0.25 h | 83
4 h | 121

CC(C)(O)CO [2-methyl-1,2-propanediol]
amount in urine, [9], inhalation, duration: 4 hr
Settings | dosed: ethyl tert-butyl ether | dosed: methyl tert-butyl ether
0 h, 4.5 ppm | 0.545 | 1.1
0.1089 h, 38.7 ppm | – | 7.53
0.1579 h, 40.6 ppm | 3.98 | –
5.975 h, 4.5 ppm | 2.4 | –
6 h, 40.6 ppm | 14.9 | –
6.195 h, 38.7 ppm | – | 37
6.261 h, 4.5 ppm | – | 3.42
11.95 h, 38.7 ppm | – | 45.2
12 h, 40.6 ppm | 24.1 | –
12.1 h, 4.5 ppm | – | 4.96
12.15 h, 4.5 ppm | 2.89 | –
18 h, 40.6 ppm | 19.9 | –
18.07 h, 4.5 ppm | 3.11 | –
18.16 h, 4.5 ppm | – | 2.54
18.22 h, 38.7 ppm | – | 35.6
23.96 h, 38.7 ppm | – | 26
24 h, 4.5 ppm | – | 3.2
24 h, 40.6 ppm | 12.5 | –
24.03 h, 4.5 ppm | 2.35 | –
29.89 h, 40.6 ppm | 7.97 | –
30.14 h, 38.7 ppm | – | 28.1
30.16 h, 4.5 ppm | – | 2.54
30.2 h, 4.5 ppm | 1.53 | –
35.98 h, 38.7 ppm | – | 17.1
36 h, 4.5 ppm | – | 1.32
36.11 h, 40.6 ppm | 7.37 | –
36.16 h, 4.5 ppm | 1.04 | –
42.11 h, 40.6 ppm | 4.98 | –
42.12 h, 4.5 ppm | 0.655 | –
42.15 h, 38.7 ppm | – | 8.9
42.16 h, 4.5 ppm | – | 0.662
48 h, 38.7 ppm | – | 5.48
48.11 h, 40.6 ppm | 3.19 | –
48.3 h, 4.5 ppm | 0.6 | –
54.05 h, 40.6 ppm | 2.39 | –
54.07 h, 38.7 ppm | – | 4.79
60.03 h, 38.7 ppm | – | 3.42
60.16 h, 40.6 ppm | 2.19 | –
66.09 h, 38.7 ppm | – | 3.42
66.11 h, 40.6 ppm | 1.59 | –
71.95 h, 38.7 ppm | – | 1.37
72.05 h, 40.6 ppm | 1.59 | –

amount in urine, [9], dosed: methyl tert-butyl ether, oral
Settings | 5 mg | 15 mg
0 h | 0.0411 | –
5.848 h | – | 2.13
6.268 h | 0.795 | –
12.12 h | 1.23 | 3.38
17.99 h | – | 2.7
18.39 h | 1.15 | –
24.17 h | – | 1.82
24.44 h | 0.658 | –
30.03 h | – | 1.82
30.29 h | 0.616 | –
36.11 h | – | 1.02
36.35 h | 0.384 | –
41.98 h | – | 0.46
42.2 h | 0.233 | –
48.05 h | – | 0.462
48.26 h | 0.123 | –
53.91 h | – | 0.224
54.42 h | 0.123 | –
59.78 h | – | 0.146
60.27 h | 0.0411 | –
65.95 h | – | 0.0276

CC(C)[C@]12CC(=O)[C@H](C)[C@H]1C2 [alpha-Thujone]
Settings | concentration in brain [ng/g] | concentration in plasma [ng/mL]
[10] | – | 42.9
[11] | 765 | –

O=S(=O)([O-])C(F)(F)C(F)(F)C(F)(F)C(F)(F)C(F)(F)C(F)(F)F.[K+] [Perfluorohexane-1-sulphonic acid – potassium salt]
Settings | concentration in brain [ng/g] | concentration in liver [ng/g]
[12] | 1620 | –
[13] | – | 57000

OCC(Cl)(Cl)Cl [trichloroethanol]
[14]
Settings | amount in urine after dosing [mg]
1 h | 13
2 h | 11
4 h | 21.5
8 h | 36.3
12 h | 31.4
16 h | 26.7
24 h | 33.6
36 h | 39.7
48 h | 22.6
60 h | 17
72 h | 11.5
84 h | 6.52
96 h | 3.88
108 h | 6
120 h | 3.14
132 h | 2.17
144 h | 1.65
156 h | 0.88
168 h | 1.08
180 h | 1.17

C=CCc1ccc(OC)c(OC)c1 [Methyleugenol]
Settings | concentration in plasma [ng/mL]
[15] | 63.4

[16]
Settings | concentration in plasma [ng/mL]
0.5 h | 4010
0.75 h | 2000

CCC1(c2ccccc2)C(=O)NCNC1=O [Primidone]
Settings | concentration in plasma [ng/mL]
[17] | 35300

Source: EPA's CvTdb concentration-time database
